MrgX1 antagonist: antagonists of human MrgX1 receptor. hit rate 1.3% among 310,000. MRGX1-HEK293 calcium flux, Fluo-4, BAM8-22 antagonism; stronger effect = lower value. B-score at 10 µM;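 active = calcium-response B-score plate-corrected more than 3 library SD below zero, starting fluorescence within 5 deviations, no agonist response on first addition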;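 note: peak minus trough fluorescence over baseline after final BAM8-22 challenge near maximal dose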
Target sequence (Q96LB2 whole entry, looked up): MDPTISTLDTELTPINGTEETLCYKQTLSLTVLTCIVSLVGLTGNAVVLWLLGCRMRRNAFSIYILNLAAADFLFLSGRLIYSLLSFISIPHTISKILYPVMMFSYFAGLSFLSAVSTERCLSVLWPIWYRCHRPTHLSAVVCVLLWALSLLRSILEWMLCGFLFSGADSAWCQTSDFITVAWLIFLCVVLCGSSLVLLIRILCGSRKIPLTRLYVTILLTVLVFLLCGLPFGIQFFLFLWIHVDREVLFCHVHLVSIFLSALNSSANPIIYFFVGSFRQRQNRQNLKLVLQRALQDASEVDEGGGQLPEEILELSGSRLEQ
RGS4 block: inhibitors of human RGS4; P49798; HEK293 M3R/RGS4 inducible, Fluo-4 calcium flux; stronger effect = higher value; triggered by carbachol at its EC20; B-score at 10 µM; hit rate 0.45% among 310,000;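 active = B-score, a plate-corrected calcium signal, over three deviations above library mean, with baseline fluorescence within five deviations of library mean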;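 note: RGS4 expression induced by doxycycline in cells with stable M3 receptor; B-score is computed from the integrated fluorescence ratio over baseline after carbachol; higher B-score means a larger calcium signal and so more RGS4 inhibition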
Target sequence (P49798 whole entry, looked up): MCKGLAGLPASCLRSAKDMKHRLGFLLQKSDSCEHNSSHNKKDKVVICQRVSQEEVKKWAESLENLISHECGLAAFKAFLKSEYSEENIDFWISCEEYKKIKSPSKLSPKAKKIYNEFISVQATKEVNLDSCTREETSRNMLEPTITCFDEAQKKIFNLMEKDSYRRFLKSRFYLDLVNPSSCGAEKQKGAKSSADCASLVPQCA
MrgX1 PAM: allosterically activates human MrgX1 receptor signaling. B-score at 10 µM. hit rate 0.63% among 310,000. MrgX1-HEK293, Fluo-4 calcium flux, FDSS; stronger effect = higher value;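 active = plate-corrected calcium response at least 3 library SD above typical, normal starting fluorescence, not activating the receptor alone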;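 note: compound read alongside a low EC10 to EC30 dose of BAM8-22 agonist; peak minus trough fluorescence over baseline measured at the second addition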
MrgX1 agonist: agonists of human MrgX1 receptor | B-score at 10 µM | MrgX1-HEK293 cells, Fluo-4 calcium fluorescence, agonist mode; stronger effect = higher value | hit rate 0.44% among 310,000 | Q96LB2;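 active = calcium response B-score plate-corrected fluorescence ratio at least 3 library SD, with starting fluorescence B-score inside 5 SD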
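Material: MrgX1-expressing HEK293 cells; input: 15,000 cells per well; doses: test compound given as first of three sequential additions; schedule: overnight plating before 1 h dye loading; technique: Fluo-4 NW calcium-flux fluorescence, kinetic read; evaluation: baseline-normalised fluorescence change ratio, B-scored; control set: plate-wise positive and negative controls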
RGS4 act: potentiators or activators of RGS4. HEK293 M3R/inducible RGS4, carbachol calcium flux Fluo4; stronger effect = lower value. B-score at 10 µM. hit rate 0.92% among 310,000. AID 463111;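 active = B-score of the integrated calcium signal more than 4 SD below the library mean, with starting fluorescence not abnormally high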;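 note: negative B-score means reduced calcium response which marks RGS4 activation or potentiation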
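Also added: carbachol at ECmax as muscarinic agonist stimulus; Assay system: HEK293 cells with stable M3R and inducible RGS4; Timing: overnight RGS4 induction, 30 min dye load 37 °C, 20 min compound RT; Measured by: Fluo4-AM (2 µM) calcium-flux fluorescence, kinetic read.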
RGS4 block valid: validation of RGS4 inhibitors; AID 492999; calcium response, % at 10 µM; hit rate 65% among 1,700; shares compounds with RGS4 block; HEK293 M3R/RGS4, carbachol calcium Fluo-4 fluorescence; carbachol added at its EC20; 0 = buffer wells, 100 = carbachol control;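 active = duplicate-averaged calcium response above the buffer-only control mean plus 5 SD of those controls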;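 note: integrated fluorescence ratio F max minus min over baseline F0; higher response in RGS4-induced cells means RGS4 inhibition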
M3R Ca ctr: checks RGS4 inhibitor effects in non-induced HEK293 M3R cells. shares compounds with RGS4 block. activity (percent), % at 10 µM. AID 493000. carbachol calcium Fluo-4; submaximal (EC20) carbachol stimulus; buffer wells 0%, carbachol control wells 100%. hit rate 20% among 1,900; call rule not given here;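 note: RGS4 induction absent so cells express M3R without RGS4; higher means more calcium signal and flags a non-specific hit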
M3R basal Ca ctr: signal in non-induced cells without carbachol, RGS4 inhibitor counter-screen; shares compounds with RGS4 block; hit rate 22% among 1,900; AID 493001; HEK293 M3R/RGS4 non-induced, Fluo-4 calcium, no carbachol; normalised: buffer wells 0%, carbachol wells 100%; calcium response (agonist-mode artifact), % at 10 µM;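 active = duplicate-averaged calcium rise in uninduced cells above buffer wells' mean plus 5 SD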
MrgX1 ag confirm: human MrgX1 agonism, re-confirmation screen; activation, % at 10 µM; MrgX1-HEK293, Fluo-4 calcium fluorescence, FDSS; AID 602412; shares compounds with MrgX1 agonist; hit rate 78% among 600;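 active = calcium signal rise, corrected for plate position, at least 3 library SD high, with starting brightness within 5 such deviations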
MrgX1 PAM conf: human MrgX1 positive allosteric modulation, re-confirmation | activation (ratio percentage), % at 10 µM | MrgX1-HEK293, Fluo-4 calcium fluorescence, FDSS | hit rate 13% among 1,200 | shares compounds with MrgX1 PAM;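 active = ratio at least 3 SD above the weak peptide control, stable starting fluorescence, no direct agonism earlier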;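 note: compound followed by low BAM8-22 agonist challenge near EC20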
MrgX1 antag conf: confirmation of human MrgX1 receptor antagonists. MrgX1-HEK293, BAM8-22 calcium flux, Fluo-4; stronger effect = lower value. shares compounds with MrgX1 antagonist. hit rate 19% among 2,300. remaining BAM8-22 calcium response % of control (stronger effect = lower value), % at 10 µM;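 active = remaining agonist calcium response no higher than 100% minus 3 SD of agonist-only control wells, with starting fluorescence near control levels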;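 note: agonist BAM8-22 given at a near maximal EC90 to ECmax level; peak minus minimum fluorescence divided by baseline after agonist addition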
HEK293 Ca flux: activity in parental HEK293 cells lacking MrgX1. hit rate 2% among 4,000. Fluo-4 calcium fluorescence, FDSS. shares compounds with MrgX1 antagonist. fluorescence ratio F(max-min)/F0 at 10 µM;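 active = duplicate-averaged calcium fluorescence ratio at least three times the standard deviation of buffer wells, a nonspecific response in parental cells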
HEK293 Ca counter: activity in parental HEK293 cells without MrgX1. shares compounds with MrgX1 antagonist. parental HEK293 calcium flux, Fluo-4 fluorescence ratio; stronger effect = higher value. fluorescence ratio F(max-min)/F0 at 10 µM. hit rate 0.4% among 4,000. AID 624114;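 active = calcium fluorescence ratio, averaged over duplicates, at least 3 SD of the buffer-well ratio, meaning a nonspecific response in receptor-free cells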;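 note: untransfected parental HEK293 lacking MrgX1 used as counterscreen for MrgX1 allosteric activators; fluorescence change taken during the second addition on a kinetic imager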
HEK293 Ca cntr2: counter-screen for MrgX1 activators: effect in parental HEK293 cells | Fluo-4 calcium fluorescence (FDSS); stronger effect = higher value | shares compounds with MrgX1 antagonist | hit rate 8.7% among 4,000 | fluorescence ratio F(max-min)/F0 at 10 µM;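 active = calcium fluorescence ratio at least three times the spread of buffer wells, meaning a non-specific response in parental cells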
A number is an active result; i = inactive; nt = no result shown. In the library only some 3.5% were active in any assay of this set; here they are far more common.

SMILES	MrgX1 antagonist	RGS4 block	MrgX1 PAM	MrgX1 agonist	RGS4 act	HEK293 Ca flux	HEK293 Ca counter	HEK293 Ca cntr2	others
CCOP(=O)(Cc1cc(C(C)=O)c(C)o1)OCC	i	i	i	i	i	nt	nt	nt
COc1ccc(N2CCN(C(CNC(=O)Oc3ccccc3)c3cccnc3)CC2)cc1 (stereo unspecified)	-6.87	i	i	i	i	i	i	i	MrgX1 antag conf=i
CN1CC(C(=O)c2ccc(Cl)cc2)C(c2ccc(Cl)cc2Cl)C1 (stereo unspecified)	i	i	i	i	i	nt	nt	nt
CCn1c(=O)n(CC)c2cc([N+](=O)[O-])c(N3CCNCC3)cc21	i	i	i	i	i	nt	nt	nt
O=C(c1ccc2c3c(cccc13)CC2)C1CCCN(CC2CC2)C1 (stereo unspecified)	i	i	i	i	i	nt	nt	nt
C=CCn1c(O)c(C(C)=NCc2ccc3c(c2)OCO3)c(=O)[nH]c1=O	-4.69	i	i	i	i	i	i	i	MrgX1 antag conf=i
O=C1/C(=C\c2ccc([N+](=O)[O-])cc2)N2CCC1CC2	i	5.9	i	i	i	nt	nt	nt	RGS4 block valid=5.0%;M3R Ca ctr=i;M3R basal Ca ctr=i
COc1ccc2c(C)c(CC(=O)N3C[C@H]4C[C@@H](C3)c3cccc(=O)n3C4)c(=O)oc2c1C	i	i	i	i	i	nt	nt	nt
CC(=NCc1ccc2c(c1)OCO2)c1c(O)n(Cc2ccccc2)c(=O)[nH]c1=O	i	i	i	i	i	nt	nt	nt
CCCCn1c(=O)c(C(=O)NC(C)c2ccccc2)c(O)c2ccccc21 (stereo unspecified)	i	i	9.07	i	i	i	50.1	i	MrgX1 PAM conf=i
Cc1ccc(N2C(=O)CC(=O)NC2=O)cc1Cl	i	i	i	i	i	nt	nt	nt
COc1ccc(-n2c(/C=C/c3ccc(O)c(OC)c3)nc3ccccc3c2=O)cc1	i	i	i	i	i	nt	nt	nt
Clc1ccc2[nH]c3c(c2c1)CCNC3	-5.44	i	i	i	i	i	i	i	MrgX1 antag conf=i
COc1ccc2c(c1)NP(=S)(Oc1ccccc1)N2 (stereo unspecified)	i	i	i	i	i	nt	nt	nt
CC12CN3CN(C1)CC(C)(C3)C2=NO	i	5.2	i	i	i	nt	nt	nt	RGS4 block valid=i;M3R Ca ctr=i;M3R basal Ca ctr=i
Cc1ccc(C(O)(c2ccc(C)c(C)c2)C2CN3CCC2CC3)cc1C (stereo unspecified)	i	i	i	i	i	nt	nt	nt
Cc1ccc(-c2cc(-c3ccc(C)cc3)[n+](-c3ccccc3)c(-c3ccc(C)cc3)c2)cc1	i	i	i	77.4	-10.7	i	i	81.8	MrgX1 ag confirm=350.6%
Cc1nc2ccc(Cl)cc2c(-c2ccccc2)c1C(=O)O	i	i	i	i	i	nt	nt	nt
Cc1ccc(-c2cc(-c3ccc(C)cc3)[n+](-c3ccc(C(=O)[O-])cc3)c(-c3ccc(C)cc3)c2)cc1	i	i	i	i	i	nt	nt	nt
C=CCn1c(O)c(C(CC)=Nc2ccc(N(C)C)cc2)c(=O)[nH]c1=O	i	i	i	i	i	nt	nt	nt
CCOc1ccc(N2C(=O)NC(=O)/C(=C\c3cc(OC)c(OC)cc3[N+](=O)[O-])C2=O)cc1	i	i	i	i	i	nt	nt	nt
COc1ccccc1N1C(=O)NC(=O)/C(=C/c2ccc([N+](=O)[O-])s2)C1=O	i	i	i	i	i	nt	nt	nt	M3R Ca ctr=i;M3R basal Ca ctr=i
CC(C)CCn1c(=O)c(C(=O)NCc2ccc3c(c2)OCO3)c(O)c2ccccc21	-7.7	i	i	i	i	i	i	i	MrgX1 antag conf=i
CCOc1ccccc1CN1C2CCC1CC(c1ccc(C)cc1)C2 (stereo unspecified)	i	i	i	i	i	nt	nt	nt
CCOC(=O)C1(CCOc2ccccc2)CCN(Cc2ccc(C)s2)CC1	i	i	i	i	i	nt	nt	nt
SMILES	MrgX1 antagonist	RGS4 block	MrgX1 PAM	MrgX1 agonist	RGS4 act	HEK293 Ca flux	HEK293 Ca counter	HEK293 Ca cntr2	others
CCCN1C2CCCC1CC(NC(C)=O)C2 (stereo unspecified)	i	i	i	49.9	i	i	i	i	MrgX1 ag confirm=i
N#CSCC(=O)N1c2ccccc2CCc2ccccc21	i	i	8.54	i	i	i	i	i	MrgX1 PAM conf=i
O=C(c1ccc2c3c(cccc13)CC2)C1CCCN(Cc2ncc[nH]2)C1 (stereo unspecified)	-4.74	i	i	i	i	i	i	i	MrgX1 antag conf=i
CCCCn1c(=O)c(C(=O)NCCc2ccccc2)c(O)c2ccccc21	i	i	8.09	i	i	i	i	i	MrgX1 PAM conf=i
NCC(O)c1cc(O)c(O)cc1F (stereo unspecified)	i	nt	6.54	i	nt	i	i	i	MrgX1 PAM conf=i
COC(=O)C1=C(c2cc3ccccc3o2)C[C@@H]2CC[C@H]1N2C(=O)NCc1ccc(F)cc1	i	i	7.93	i	i	i	i	i	MrgX1 PAM conf=i
COc1cccc(N2C(=O)NC(=O)/C(=C/c3ccc([N+](=O)[O-])s3)C2=O)c1	i	10	i	i	i	nt	nt	nt	RGS4 block valid=20%;M3R Ca ctr=35%;M3R basal Ca ctr=i
O=C(Cn1ncn2c(cc3cc(F)ccc32)c1=O)N1CCC2(CC1)OCCO2	i	i	i	i	i	nt	nt	nt
CC(=O)O[C@@H]1/C=C/[C@](C)(O)C[C@@H](C)C/C=C/[C@H]2[C@@H]3O[C@]3(C)[C@@H](C)[C@H]3[C@H](Cc4ccccc4)NC(=O)[C@@]312	i	i	i	i	i	nt	nt	nt

Screens from PubChem.
